The nature of series [1]: Cytotoxicity against human TZM-bl cells at 10 uM after 48 hrs by MTT assay. It counts as cell-based.
For series [2], the system named is Tobacco mosaic virus. Briefly: In vivo antiviral activity against TMV assessed as protection effect at 500 ug/ml. It counts as functional.
Series [3] has as its system Human immunodeficiency virus. Description: Antiviral activity against HIV infected in human TZM-bl cells at 10 uM after 48 hrs by measuring luciferase activity by luminometer analysis. Format: functional. The conditions noted are these: Human immunodeficiency virus 1, TZM-bl. Put shortly:
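TZM-bl cells seeded at 10⁴ cells/well; samples (from DMSO stocks) added next day, then pseudotyped HIV; final DMSO 2%. Incubated 48 h at 37 °C in humidified CO₂. Steady-glow luciferase substrate added, lysis 20 min in dark, luminescence read. AZT and MK-0518 as positive controls; expressed as percent inhibition.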

The test system of series [4] is Tobacco mosaic virus. Description: In vivo antiviral activity against TMV assessed as inactivation effect at 500 ug/ml. It counts as functional.
Series [5] has as its system Tobacco mosaic virus. Briefly: In vivo antiviral activity against TMV assessed as curative effect at 500 ug/ml. Format: functional.
The test system of series [6] is Tobacco mosaic virus. Description: In vitro antiviral activity against TMV at 500 ug/ml. It counts as functional.

As usually defined, the inhibition is the drop in the measured response relative to a control, in per cent.

`COC(=O)c1c(C(F)(F)F)nn(-c2ccccc2)c(=O)c1O`: the Activity entry was “Non-toxic” in series [1], 11.4% in series [2], 18.9% in series [4] and 10.7% in series [5]. Further, in series [3], the inhibition at 10 µM is -0.75%. For the same compound, the inhibition at 500 µg/mL in series [6] turned out to be 15.5%.

As for `O=C(NCc1ccc(F)cc1)c1c(C(F)(F)F)nn(Cc2cccs2)c(=O)c1O`, the Activity result in series [1] was “Non-toxic”; in series [2], 0%; in series [4], 0%; in series [5] it was 14.2%. Besides, in series [3], the inhibition at 10 µM was -7.5%. Also, the inhibition at 500 µg/mL in series [6] was found to be 0%.

Take `Cn1nc(C(F)(F)F)c(C(=O)NCc2ccc(F)cc2)c(O)c1=O`: the Activity result is reported as “Non-toxic” in series [1], 32.8% in series [2], 25.4% in series [4] and 28.4% in series [5]. In addition, the inhibition at 10 µM in series [3] was -3.5%. Also, the inhibition at 500 µg/mL in series [6] was determined as 19.6%.

On to `COC(=O)c1c(C(F)(F)F)nn(Cc2cccs2)c(=O)c1OC`, for which the Activity entry in series [1] is reported as “Non-toxic”; in series [2], 10%; in series [4], 15.1%; in series [5] it was 19.5%. In series [3], the inhibition at 10 µM is 37%. Also, the inhibition at 500 µg/mL in series [6] stood at 12.4%.

`Cn1nc(C(F)(F)F)c(C(=O)NCc2ccc(F)cc2)c(NCc2ccc(F)cc2)c1=O`: the Activity result in series [1] is on record as “Non-toxic”; in series [2], 17.5%; in series [4], 23.9%; in series [5], 11.3%. Moreover, in series [3], the inhibition at 10 µM came out at 53.5%. Further, the inhibition at 500 µg/mL in series [6] is 8.6%.

With `COC(=O)c1c(C(F)(F)F)nn(-c2ccc(F)cc2)c(=O)c1OC`, the Activity entry is reported as “Non-toxic” in series [1], 11.7% in series [2], 7.5% in series [4] and 18.6% in series [5]. In addition, the inhibition at 10 µM in series [3] was determined as 7.34%. The inhibition at 500 µg/mL in series [6] came to 22.5%.

Take `O=C(NCc1ccc(F)cc1)c1c(C(F)(F)F)nn(C/C=C/c2ccccc2)c(=O)c1O`: the Activity entry is “Non-toxic” in series [1], 12.2% in series [2], 0% in series [4] and 10.2% in series [5]. Besides, in series [3], the inhibition at 10 µM was -27.2%. In addition, the inhibition at 500 µg/mL in series [6] is 18.4%.

Regarding `COC(=O)c1c(C(F)(F)F)nn(Cc2ccccn2)c(=O)c1O`, the Activity result in series [1] is recorded as “Non-toxic”; in series [2] it was 16.7%; in series [4] it was 18.3%; in series [5] it was 9.3%. In series [3], the inhibition at 10 µM came out at 5.41%. Besides, in series [6], the inhibition at 500 µg/mL came to 21.3%.

Take `COC(=O)c1c(C(F)(F)F)nn(C/C=C/c2ccccc2)c(=O)c1OC`: the Activity entry was “Non-toxic” in series [1], 22.9% in series [2], 23.7% in series [4] and 29.8% in series [5]. The inhibition at 10 µM in series [3] is -19.4%. Also, in series [6], the inhibition at 500 µg/mL came to 20.3%.

Source of the values: ChEMBL document CHEMBL2040826, “Design, synthesis and antiviral activity of novel pyridazines” (Eur J Med Chem, 2012).
